The structures appear in SMILES notation. Changes are numbered by the printed parent chain. Values after ≈ are worked out from the molar mass of the structure shown. Active and inactive are the calls of the source. No cut-off for these calls is given here.

Test [1] deals with Tubulin beta chain (Sus scrofa) (UniProt P02554). As to the kind of experiment: Effect on MAP-rich pig beta-tubulin polymerization at 40 ug/mL by microtiter plate-based light scattering assay. The procedure, abridged:
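MAP-rich porcine tubulin (70% β-tubulin, 30% MAPs) at 2 mg/mL with 1 mM GTP. Buffer was 80 mM PIPES·NaOH pH 7.0, 2 mM MgCl₂, 1 mM EGTA. Light scattering was followed as A340 continuously at 37 °C for 60 min, against a DMSO vehicle.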

In test [2] the test system is Streptococcus agalactiae. The test can be described thus: Antimicrobial activity against Streptococcus agalactiae Strep B ATCC 12386 incubated for 24 hrs by broth microdilution method. The class given is functional. The settings on record: Strep B ATCC 12386, 24 h. The procedure, abridged:
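CLSI broth microdilution. Log-phase bacteria at 10⁵ CFU/mL were exposed to 2-fold serial dilutions (64 to 0.016 μg/mL) in cation-adjusted Mueller-Hinton broth, 5% defibrinated sheep blood added for Streptococcus. Incubated aerobically 24 h at 37 °C. Growth read as OD600; MIC taken as the lowest concentration giving 90% growth inhibition.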
(In general: In broth dilution the organism is exposed to a series of concentrations in liquid medium.)

The test system of test [3] is Enterococcus faecalis. The test can be described thus: microbe, parasite or virus in culture. The test is classed as functional. The settings on record: ATCC 51575, 24 h.
For test [4], the system named is T1, Cell division protein FtsZ (Staphylococcus aureus), P0A031 [G196A].
T1 sequence (whole entry): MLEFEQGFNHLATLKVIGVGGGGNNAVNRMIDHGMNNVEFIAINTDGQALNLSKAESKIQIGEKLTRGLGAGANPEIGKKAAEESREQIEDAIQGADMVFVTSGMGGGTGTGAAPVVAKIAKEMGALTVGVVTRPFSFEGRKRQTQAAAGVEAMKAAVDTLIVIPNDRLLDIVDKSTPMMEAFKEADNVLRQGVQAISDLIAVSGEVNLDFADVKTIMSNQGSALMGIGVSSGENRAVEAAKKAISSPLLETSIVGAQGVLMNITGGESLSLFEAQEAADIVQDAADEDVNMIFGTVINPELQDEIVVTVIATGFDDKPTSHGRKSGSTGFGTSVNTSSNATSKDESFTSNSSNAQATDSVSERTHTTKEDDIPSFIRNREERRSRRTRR
The test can be described thus: Binding affinity to Staphylococcus aureus FtsZ G196A mutant self-polymerization at 20 ug/mL by microtiter plate-based light scattering assay.

Test [5] relates to T2, Cell division protein FtsZ (Staphylococcus aureus), P0A031 [I228R].
T2 sequence (whole entry): T1 sequence (whole entry) with A196G, I228R
As to the kind of experiment: Binding affinity to Staphylococcus aureus FtsZ I228R mutant self-polymerization at 20 ug/mL by microtiter plate-based light scattering assay.

Test [6] concerns the target Cell division protein FtsZ (Staphylococcus aureus, UniProt P0A031, I228R). The test can be described thus: Binding affinity to Staphylococcus aureus FtsZ I228R mutant expressed in Escherichia coli BL21 (DE3) at 25 degC by fluorescence anisotropy assay. The procedure, abridged: (§1)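 Purified SaFtsZ mutant protein (0–25 μM) mixed with 5 μM compound in 50 mM Tris·HCl pH 7.4, 50 mM KCl, 2 mM magnesium acetate. After 5 min at 25 °C, steady-state fluorescence anisotropy read at excitation 245 / emission 318 nm, G-factor corrected, triplicate. Kd from nonlinear least-squares fit.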

For test [7], the target named is Cell division protein FtsZ (Staphylococcus aureus, UniProt P0A031, E185A). As to the kind of experiment: Binding affinity to Staphylococcus aureus FtsZ E185A mutant expressed in Escherichia coli BL21 (DE3) at 25 degC by fluorescence anisotropy assay. In a few lines:
as §1

Test [8] deals with Enterococcus faecalis. The test can be described thus: Binding affinity to Enterococcus faecalis FtsZ at 40 um by fluorescence anisotropy BoGTPgammaS competition assay. The procedure, abridged:
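Competition with fluorescent BoGTPγS. BoGTPγS (1 μM final) was mixed with 5 μM FtsZ and compound or unlabeled GTP at 0–40 μM. Buffer was 50 mM Tris·HCl pH 7.4, 50 mM KCl, 2 mM magnesium acetate. After 5 min at 25 °C, anisotropy was read at excitation 488 nm and emission 510 nm, in triplicate and averaged.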
On the technique in general: In fluorescence polarisation assays a small probe gives low polarisation when free and higher when bound to something large.

In test [9] the target is T3, Cell division protein FtsZ (Staphylococcus aureus) (UniProt P0A031).
T3 sequence (whole entry): T1 sequence (whole entry) with A196G
As to the kind of experiment: Binding affinity to Staphylococcus aureus FtsZ expressed in Escherichia coli BL21 (DE3) at 40 uM by fluorescence anisotropy BoGTPgammaS competition assay. The procedure, abridged:
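Competition: 1 μM BODIPY-GTPγS with 0 or 5 μM SaFtsZ and compound at 0–40 μM in 50 mM Tris·HCl pH 7.4, 50 mM KCl, 2 mM magnesium acetate. After 5 min at 25 °C, anisotropy read at excitation 488 / emission 510 nm, 4 nm bandwidths, triplicate. Unlabeled GTP used as the positive control.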

Test [10] in a line: Selectivity index, ratio of Kd for Enterococcus faecalis FtsZ to Kd for Escherichia coli FtsZ. The procedure, abridged:
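Buffer was 50 mM Tris·HCl pH 7.4, 50 mM KCl, 2 mM magnesium acetate. Kd came from nonlinear least-squares fits, and the index is the ratio of the two Kd values.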

The target of test [11] is T4, Cell division protein FtsZ (Staphylococcus aureus, UniProt P0A031).
T4 sequence (P0A031 whole entry): T1 sequence (whole entry) with A196G
The test can be described thus: Binding affinity to Staphylococcus aureus FtsZ expressed in Escherichia coli BL21 (DE3) at 25 degC by fluorescence anisotropy assay. Conditions: read-out: Kd. The procedure, abridged:
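Intrinsic compound fluorescence anisotropy. Compound at 5 μM was titrated with 0–25 μM FtsZ in 50 mM Tris·HCl pH 7.4, 50 mM KCl, 2 mM magnesium acetate. Samples were incubated 5 min at 25 °C, excited at 245 nm with emission at 318 nm, and G-corrected. Runs were in triplicate and averaged. Kd was obtained by nonlinear least-squares fit. SaFtsZ was expressed in E. coli BL21(DE3) and purified by ammonium sulfate, MonoQ and Superdex-200.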

Tubulin beta chain (Sus scrofa), sequence (P02554 whole entry): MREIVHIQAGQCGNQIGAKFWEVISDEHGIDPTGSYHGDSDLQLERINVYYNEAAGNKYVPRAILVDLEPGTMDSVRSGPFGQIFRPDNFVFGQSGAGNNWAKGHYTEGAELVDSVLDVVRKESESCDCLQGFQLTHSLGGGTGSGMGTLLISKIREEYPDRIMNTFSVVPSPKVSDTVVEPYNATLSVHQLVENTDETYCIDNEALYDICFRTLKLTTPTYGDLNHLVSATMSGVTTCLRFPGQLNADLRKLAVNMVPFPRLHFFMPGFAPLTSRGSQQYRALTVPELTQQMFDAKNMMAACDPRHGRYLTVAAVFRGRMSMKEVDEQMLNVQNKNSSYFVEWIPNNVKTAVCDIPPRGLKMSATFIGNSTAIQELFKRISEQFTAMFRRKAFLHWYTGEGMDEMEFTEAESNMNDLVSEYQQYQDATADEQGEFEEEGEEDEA

For the molecule `CC(C)(C)c1ccc(-c2cccc(CNC(=N)N)c2)cc1`, the result in test [1], in [8] and in test [9] was inactive. For the same molecule, the figures for the MIC in test [2] and in test [3] were 16 µg/mL (≈ 56.9 µM) and 4 µg/mL (≈ 14.2 µM), respectively. Also, the result in test [4] and in test [5] was Active. The figures for the Kd in [6], in test [7] and in [11] were 32.9 µM, 38.3 µM and 3.5 µM, respectively. In test [10], the Ratio stood at 6.
